Data reported in PMC9053741 (RSC Advances, 2020).
Read-outs that look alike come from different tables or passages of the source.

Legend:
HepG-2 = assay: Cytotoxicity assay; assay type: cell-based, Human; conditions: for IC50: read-out: IC50 HepG-2; for SI (selectivity indices): LO2 vs HepG-2, 48 h
LO2 = assay: Cytotoxicity assay; assay type: cell-based; conditions: read-out: IC50 LO2
HepG-2 cells [1] = assay: Cell apoptosis assay; assay type: cell-based, Human; conditions: HepG-2, 5 μM, 24 h
Method in brief: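 HepG-2 (1 × 10^6 cells per mL) exposed to 5 μM test compound for 24 h at 37 °C in 5% CO2. Resuspended in binding buffer (140 mM NaCl, 2.5 mM CaCl2, 10 mM Hepes/NaOH, pH 7.4) and stained with Annexin V and PI for 20 min at room temperature using a kit protocol. Early and late apoptotic fractions measured by flow cytometry.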

cyclin E = assay: Western blot, cyclin E expression; assay type: cell-based, Human; conditions: HepG-2, 5 μM, 24 h
Method in brief: (§1)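 HepG-2 seeded at 1 × 10^5 cells per mL, grown 24 h, then given 5 μM test compound for 24 h. Cells washed in ice-cold PBS, lysed, and spun at 10000g for 15 min at 4 °C. Protein measured by […], separated by SDS-PAGE and transferred to PVDF on ice for 3 h. Blocked in 5% skim milk/TBST for 1 h at 25 °C, primary antibody overnight at 4 °C, secondary 1 h at 25 °C. ECL detection, normalized to β-actin and expressed relative to control. Student's t test.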

HepG-2 cells [2] = assay: Cell cycle distribution analysis; assay type: cell-based, Human; conditions: HepG-2, 5 μM, 24 h
Method in brief: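 HepG-2 seeded at 1 × 10^5 cells per mL, settled 12 h at 37 °C in 5% CO2. Exposed to 5 μM test compound for 24 h, washed with cold PBS (pH 7.4) and fixed in 75% EtOH for 12 h at −20 °C. Treated with RNase (2.5 mg mL−1), stained with propidium iodide for 0.5 h, then run on a flow cytometer, 10000 events per sample.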

cyclin A = assay: Western blot, cyclin A expression; assay type: cell-based, Human; conditions: HepG-2, 5 μM, 24 h
Method in brief: as §1

Cdk 2 = assay: Western blot, Cdk 2 expression; assay type: cell-based, Human; conditions: HepG-2, 5 μM, 24 h
Method in brief: as §1

ferritin = assay: Western blot, ferritin expression; assay type: cell-based, Human; conditions: HepG-2, 5 μM, 24 h
Method in brief: as §1

HepG-2 cells [3] = assay: Intracellular ROS measurements; assay type: cell-based, Human; conditions: HepG-2, 5 μM, 24 h
Method in brief: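 Using a kit protocol, HepG-2 were incubated with 5 μM test compound in serum-free medium for 24 h at 37 °C. 2 μM H2DCF-DA was then added and cells washed with serum-free medium. Fluorescence measured by flow cytometry and expressed relative to untreated control.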

[4] = test system: transferrin receptor-1 (TfR1); assay: Western blot, TfR1 expression; assay type: cell-based, Human; conditions: HepG-2, 5 μM, 24 h
Method in brief: as §1

## NC(=S)NN=C(c1ccccc1)c1ccccn1 [L1, 2-(Phenyl(pyridin-2-yl)methylene)hydrazinecarbothioamide]
HepG-2; Homo sapiens, HepG2, 48 h
  IC50: 11.3 ± 0.21 µM
HepG-2
  SI (selectivity indices): 3.84
LO2; Homo sapiens, L02, 48 h
  IC50: 43.6 ± 2.84 µM

## CN(C)C(=S)NN=C(c1ccccc1)c1ccccn1 [L5, N,N-dimethyl-2-(phenyl(pyridin-2-yl)methylene)hydrazinecarbothioamide]
HepG-2; Homo sapiens, HepG2, 48 h
  IC50: 0.57 ± 0.04 µM
HepG-2
  SI (selectivity indices): 41.84
LO2; Homo sapiens, L02, 48 h
  IC50: 23.9 ± 2 µM

## [Cl][Ga-2]12([Cl])[S]C(NC3CCCCC3)=N[N+]1=C(c1ccccc1)c1cccc[n+]12 [C4, Dichlorido[N-cyclohexyl-2-(phenyl(pyridin-2-yl)methylene)hydrazinecarbothioamide-N,N,S]-gallium(III)]
HepG-2; HepG-2 cells, 48 h, MTT
  IC50: 0.97 ± 0.02 µM
LO2; LO2 normal cells, 48 h, MTT
  IC50: 20.4 ± 1.13 µM

## CCNC1=N[N+]2=C(c3ccccc3)c3cccc[n+]3[Ga-2]2([Cl])([Cl])[S]1 [C3, Dichlorido[N-ethyl-2-(phenyl(pyridin-2-yl)methylene)hydrazinecarbothioamide-N,N,S]-gallium(III)]
HepG-2; HepG-2 cells, 48 h, MTT
  IC50: 1.23 ± 0.09 µM
LO2; LO2 normal cells, 48 h, MTT
  IC50: 26.6 ± 3.86 µM

## S=C(NN=C(c1ccccc1)c1ccccn1)NC1CCCCC1 [L4, N-Cyclohexyl-2-(phenyl(pyridin-2-yl)methylene)hydrazinecarbothioamide]
HepG-2; Homo sapiens, HepG2, 48 h
  IC50: 1.32 ± 0.09 µM
HepG-2
  SI (selectivity indices): 22.97
LO2; Homo sapiens, L02, 48 h
  IC50: 30.3 ± 2.16 µM

## CNC(=S)NN=C(c1ccccc1)c1ccccn1 [L2, N-Methyl-2-(phenyl(pyridin-2-yl)methylene)hydrazinecarbothioamide]
HepG-2; Homo sapiens, HepG2, 48 h
  IC50: 4.56 ± 0.11 µM
HepG-2
  SI (selectivity indices): 7.84
LO2; Homo sapiens, L02, 48 h
  IC50: 35.8 ± 2.19 µM

## CNC1=N[N+]2=C(c3ccccc3)c3cccc[n+]3[Ga-2]2([Cl])([Cl])[S]1 [C2, Dichlorido[N-methyl-2-(phenyl(pyridin-2-yl)methylene)hydrazinecarbothioamide-N,N,S]-gallium(III)]
HepG-2; HepG-2 cells, 48 h, MTT
  IC50: 2.76 ± 0.39 µM
LO2; LO2 normal cells, 48 h, MTT
  IC50: 25.8 ± 2.93 µM

## N.N.[Cl][Pt][Cl] [Cisplatin, reference compound]
HepG-2; HepG-2 cells, 48 h, MTT
  IC50: 22.4 ± 2.21 µM
LO2; LO2 normal cells, 48 h, MTT
  IC50: 21.3 ± 2.35 µM

## CCNC(=S)NN=C(c1ccccc1)c1ccccn1 [L3, N-Ethyl-2-(phenyl(pyridin-2-yl)methylene)hydrazinecarbothioamide]
HepG-2; Homo sapiens, HepG2, 48 h
  IC50: 2.43 ± 0.1 µM
HepG-2
  SI (selectivity indices): 13.57
LO2; Homo sapiens, L02, 48 h
  IC50: 33 ± 3.64 µM

## CN(C(=S)NN=C(c1ccccc1)c1ccccn1)C1CCCCC1 [L6, N-Cyclohexyl-N-methyl-2-(phenyl(pyridin-2-yl)methylene)hydrazinecarbothioamide]
HepG-2 cells [1]
  percentage of early apoptosis and late apoptosis relative to the control: 24.87%
Cyclin E
  cyclin E expression level: significant (p < 0.05) decreased
HepG-2 cells [2]
  G1 phase cell proportion: increase
  percentage of G2 phase cells compared to the vehicle-treated control: reduced
HepG-2; Homo sapiens, HepG2, 48 h
  IC50: 0.32 ± 0.02 µM
HepG-2
  SI (selectivity indices): 36.06
Cyclin A
  cyclin A expression level: significant (p < 0.05) decreased
LO2; Homo sapiens, L02, 48 h
  IC50: 11.5 ± 0.54 µM
Cdk 2
  Cdk 2 expression level: significant (p < 0.05) decreased
ferritin
  expression of ferritin relative to the control group: 0.72 fold
HepG-2 cells [3]
  percentage of intracellular ROS level relative to the control: 17.12%
[4]
  expression of TfR1 compared to the vehicle-treated control: about 1.43 fold

## [Cl][Ga]([Cl])[Cl] [GaCl3, reference compound]
HepG-2; 50 μM
  anticancer activity: not observed
HepG-2; HepG-2 cells, 48 h, MTT
  IC50: > 50 µM
LO2; LO2 normal cells, 48 h, MTT
  IC50: > 50 µM

## NC1=N[N+]2=C(c3ccccc3)c3cccc[n+]3[Ga-2]2([Cl])([Cl])[S]1 [C1, Dichlorido[2-(phenyl(pyridin-2-yl)methylene)hydrazinecarbothioamide-N,N′,S]gallium(III)]
HepG-2; HepG-2 cells, 48 h, MTT
  IC50: 5.75 ± 0.54 µM
LO2; LO2 normal cells, 48 h, MTT
  IC50: 33.8 ± 2.13 µM
